# Test results as given in paper PMC5132079 (Clinical Pharmacology in Drug Development, 2016).
# “Also recorded” adds a separate entry of the source. Where two headings read alike, the source gives them in different places.
# Tests used:
# [1] = test system: unrestrained male monkeys; conditions: nonclinical study, cited from earlier work
# [2] = cited from earlier work
# HIV-1 = conditions: oral cabotegravir, early clinical studies; cited from earlier work
# [3] = cited from earlier work; remark: listed apart in the source
# [4] = Plasma cabotegravir pharmacokinetics after third dose; type: in vivo; conditions: human, po, 150 mg; for AUC(0-t) / Tmax: oral 150 mg every 12 hours × 3 doses; for Tmax: median (range)
# Summary of the method: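 Healthy adults took oral test compound 150 mg (5 × 30-mg tablets) every 12 h for 3 doses, fasting ≥6 h before and 4 h after the third dose. Plasma was sampled predose and 0.5–24 h after the day-2 dose. Samples were protein-precipitated and run on HPLC-MS/MS (TurboIonSpray, MRM), range 25–25 000 ng/mL. Noncompartmental analysis gave Cmax, Tmax, AUC0–12 and AUC0–24.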
# [5] = monkeys, 1000 mg/kg; nonclinical study; cited from earlier work
# [6] = single dose 150 mg; ref unpublished data; cited from earlier work
# [7] = test system: UGT and cytochrome P450 (CYP) enzymes; conditions: in vitro; cited from earlier work
# [8] = Previous single-dose cabotegravir 150 mg pharmacokinetic study; type: in vivo, human
# [9] = Drug exposure in monkey cardiovascular study; type: in vivo; conditions: 1000 mg/kg in monkeys vs 150 mg every 12 hours × 3 doses in humans
# hERG channel = conditions: 5.28 μM [2.14 μg/mL]; HEK 293 cells; nonclinical studies; cited from earlier work
# [10] = test system: QTcF in clinical study subjects; conditions: 8 phase 1/2a studies, n = 245 subjects, cited from earlier work
# healthy subjects = test: Safety assessments; type: in vivo, human; conditions: for Alanine aminotransferase increased / Any adverse event / Blood creatine phosphokinase increased / Dermatitis contact / Headache / Nausea: safety population
# Summary of the method: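 Healthy adults aged 18–55 were crossed over between test compound (150 mg every 12 h ×3), placebo and a positive control, with ≥21-day washouts. Monitoring ran throughout and covered adverse events, laboratory tests, vital signs and physical examinations. Semisupine 12-lead safety ECGs were taken at 0, 3, 12 and 15 h on day 1, at 0 and 3 h on day 2, and at 24 h on day 3. Summaries were descriptive.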
# [11] = test system: QTcF interval in healthy subjects; test: Thorough QT study, continuous Holter monitoring, time-matched ΔΔQTcF; type: in vivo, human; conditions: for time of maximum effect of ΔΔQTcF: after dosing on day 2
# Summary of the method: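 3-period crossover: test compound 150 mg orally every 12 h ×3, placebo, or single 400-mg fluoroquinolone positive control; ≥21-day washouts. Continuous 12-lead 1000-Hz Holter; day −1 24-h baseline. Triplicate ECGs extracted 0.5–24 h after day-2 dose, lead II, blinded central reader; QT Fridericia-corrected; time-matched placebo-subtracted change (ΔΔQTcF) by repeated-measures ANCOVA with 90% CIs; concentration relation via linear mixed-effects model.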
# UGT1A1, UGT1A9 = conditions: to inactive glucuronide metabolites; cited from earlier work
# cardiac repolarization = conditions: prior studies; cited from earlier work
# QTc in healthy subjects = conditions: randomized, placebo-controlled study of 20 healthy subjects; cited from earlier work
# [12] = single dose 1000 mg/kg, within the first 2 hours of dosing
# [13] = single dose 150 mg, extrapolation from 30-mg data
# [14] = 150 mg every 12 hours × 3 doses
# [15] = supratherapeutic dose, 150 mg every 12 hours × 3 doses
# [16] = cabotegravir 150 mg every 12 hours × 3 doses
# [17] = linear mixed-effects PK/pharmacodynamic model
compound,measurement,setting,value
C[C@H]1CO[C@@H]2Cn3cc(C(=O)NCc4ccc(F)cc4F)c(=O)c(O)c3C(=O)N12 [Cabotegravir],ECG waveform or interval changes,[1]; single dose 1000 mg/kg,no electrocardiogram (ECG) waveform or interval changes
same,transient increase in heart rate,[1]; [12],~20%
same,transient increase in mean arterial pressure,[1]; [12],~6%
same,cardiovascular effects,[1]; single doses of 8 and 25 mg/kg,no effects
same,dose proportionality of pharmacokinetics,"[2]; 10 to 60 mg, previous work","dose‐proportional manner from 10 to 30 mg, but in a less than proportional manner from 30 to 60 mg"
same,plasma half-life,[2]; oral cabotegravir,40 h
same,"dose proportionality of AUC(0–t), Cmax, Cτ, and Cmin",[2]; repeated administration for 14 days,Dose‐proportional increases
same,antiretroviral activity,HIV-1,potent antiretroviral activity
same,tolerability,HIV-1,generally well tolerated
same,Cmax at steady state,[3]; clinically therapeutic dose 30 mg once daily,7500 ng/mL
same,Cmax,[3]; repeat administration of 30 mg once daily in HIV-infected subjects,7490 ng/mL
same,AUC(0-t),"[4]; both, AUC0–12, geometric mean (CV,%) [90%CI], all subjects (n = 40)",217 µg·h/mL
same,AUC(0-t),"[4]; both, AUC0–24, geometric mean (CV,%) [90%CI], all subjects (n = 40)",386 µg·h/mL
same,Tmax,"[4]; both, all subjects (n = 40)",~2 h
same,Cmax,[4]; female,25100 ng/mL
same,AUC(0-t),"[4]; female, AUC0–12, geometric mean (CV,%) [90%CI], women (n = 9)",234 µg·h/mL
same,AUC(0-t),"[4]; female, AUC0–24, geometric mean (CV,%) [90%CI], women (n = 9)",409 µg·h/mL
same,Tmax,"[4]; female, women (n = 9)",2 h
same,Cmax,[4]; male,21900 ng/mL
same,AUC(0-t),"[4]; male, AUC0–12, geometric mean (CV,%) [90%CI], men (n = 31)",213 µg·h/mL
same,AUC(0-t),"[4]; male, AUC0–24, geometric mean (CV,%) [90%CI], men (n = 31)",380 µg·h/mL
same,Tmax,"[4]; male, men (n = 31)",2 h
same,Cmax,[5],67000 ng/mL
same,geometric mean Cmax,[6],10400 ng/mL
same,geometric mean plasma AUC0–∞,[6],418 µg·h/mL
same,median time to Cmax (Tmax),[6],2.5 h
same,inhibition or induction of UGT and cytochrome P450 (CYP) enzymes,[7],has not been shown to inhibit or induce
same,geometric mean Cmax higher than after repeat 30 mg once daily,[8]; single dose 150 mg vs 30 mg once daily in HIV-infected subjects,39%
same,predicted AUC0–∞,[8]; [13],870 µg·h/mL
same,predicted Cmax,[8]; [13],21200 ng/mL
same,drug exposure (Cmax) in monkeys relative to present study,[9],3 fold
same,effects on hERG channel tail current,hERG channel,no different than those observed with vehicle
same,overall mean difference in QTcF change from baseline between cabotegravir and placebo,[10]; 2540 postdose ECGs,–2.9 milliseconds
same,subjects with QTcF ≥ 480 milliseconds or change from baseline in QTcF of >60 milliseconds,[10],no subject
same,"clinical laboratory values, vital signs, or safety ECG results",healthy subjects; [14],No clinically significant trends
same,serious or grade 3 or 4 adverse events,healthy subjects; [14],no serious or grade 3 or 4 adverse events
same,Alanine aminotransferase increased,healthy subjects; cabotegravir 150 mg (n = 40),1 (3) n (%)
same,Any adverse event,healthy subjects; cabotegravir 150 mg (n = 40),13 (33) n (%)
same,Blood creatine phosphokinase increased,healthy subjects; cabotegravir 150 mg (n = 40),0 n (%)
same,Dermatitis contact,healthy subjects; cabotegravir 150 mg (n = 40),6 (15) n (%)
same,Headache,healthy subjects; cabotegravir 150 mg (n = 40),1 (3) n (%)
same,Nausea,healthy subjects; cabotegravir 150 mg (n = 40),0 n (%)
same,Dermatitis contact,"healthy subjects; cabotegravir 150 mg (n = 40), listed as cabotegravir",6 n (%)
same,tolerability,healthy subjects; [15],well tolerated
same,time of maximum effect of ΔΔQTcF,[11],8 h
same,point estimate for ΔΔQTcF at any point,[11]; [16],≤ 5 milliseconds
same,subjects with QTcF value > 450 milliseconds,[11]; [16],not associated with any instances
same,subjects with changes from baseline in QTcF of >30 milliseconds,[11]; [16],none of the subjects
same,"ΔΔQTcF, mean ± SE","[11]; cabotegravir 150 mg every 12 hours × 3 doses minus placebo, 1 h",-0.37 ± 1.74 ms
same,"ΔΔQTcF, mean ± SE","[11]; cabotegravir 150 mg every 12 hours × 3 doses minus placebo, 2 h",0.44 ± 1.83 ms
same,"ΔΔQTcF, mean ± SE","[11]; cabotegravir 150 mg every 12 hours × 3 doses minus placebo, 3 h",-0.62 ± 1.69 ms
same,"ΔΔQTcF, mean ± SE","[11]; cabotegravir 150 mg every 12 hours × 3 doses minus placebo, 4 h",-0.37 ± 1.53 ms
same,"ΔΔQTcF, mean ± SE","[11]; cabotegravir 150 mg every 12 hours × 3 doses minus placebo, 6.5 h",0.50 ± 1.63 ms
same,"ΔΔQTcF, mean ± SE","[11]; cabotegravir 150 mg every 12 hours × 3 doses minus placebo, 12 h",-0.34 ± 1.66 ms
same,"ΔΔQTcF, mean ± SE","[11]; cabotegravir 150 mg every 12 hours × 3 doses minus placebo, 24 h",1.13 ± 2.05 ms
same,upper limits of 2-sided 90% confidence intervals for ΔΔQTcF,"[11]; cabotegravir 150 mg every 12 hours × 3 doses, all time points",< 10 milliseconds
same,subjects with QTcF value > 450 milliseconds,"[11]; cabotegravir 150 mg every 12 hours × 3 doses, listed as cabotegravir",No subject
same,"mean estimated intercept, ΔΔQTcF vs time-matched cabotegravir concentration",[11]; [17],1.382 milliseconds
same,relationship between cabotegravir plasma concentrations and ΔΔQTcF,[11]; [17],no relationship; also recorded: no discernable concentration effect
same,effect on cardiac repolarization,[11]; [15],no effect on cardiac repolarization
same,metabolic pathway,"UGT1A1, UGT1A9","metabolized via UDP‐glucuronosyltransferase (UGT) 1A1, with a secondary contribution from UGT1A9"
C[C@@H]1CCO[C@H]2Cn3cc(C(=O)NCc4ccc(F)cc4F)c(=O)c(O)c3C(=O)N12 [dolutegravir],effect on cardiac repolarization,cardiac repolarization,do not affect cardiac repolarization
"COc1c(N2C[C@@H]3CCCN[C@@H]3C2)c(F)cc2c(=O)c(C(=O)O)cn(C3CC3)c12 [Moxifloxacin, moxifloxacin, reference compound]",time of first peak of placebo-adjusted QTcF change from baseline,QTc in healthy subjects,4 h
same,time of second increase in QTc,QTc in healthy subjects,8 h
same,Alanine aminotransferase increased,healthy subjects; moxifloxacin 400 mg (n = 36),0 n (%)
same,Any adverse event,healthy subjects; moxifloxacin 400 mg (n = 36),12 (33) n (%)
same,Blood creatine phosphokinase increased,healthy subjects; moxifloxacin 400 mg (n = 36),1 (3) n (%)
same,Dermatitis contact,healthy subjects; moxifloxacin 400 mg (n = 36),2 (6) n (%)
same,Headache,healthy subjects; moxifloxacin 400 mg (n = 36),2 (6) n (%)
same,Nausea,healthy subjects; moxifloxacin 400 mg (n = 36),2 (6) n (%)
same,Dermatitis contact,"healthy subjects; moxifloxacin 400 mg (n = 36), listed as moxifloxacin",2 n (%)
same,time of maximum effect of ΔΔQTcF,[11],8 h
same,"ΔΔQTcF, mean ± SE","[11]; moxifloxacin 400 mg single dose minus placebo, 0.5 h",5.40 ± 2.05 ms
same,"ΔΔQTcF, mean ± SE","[11]; moxifloxacin 400 mg single dose minus placebo, 1 h",8.75 ± 1.79 ms
same,"ΔΔQTcF, mean ± SE","[11]; moxifloxacin 400 mg single dose minus placebo, 2 h",11.67 ± 1.88 ms
same,"ΔΔQTcF, mean ± SE","[11]; moxifloxacin 400 mg single dose minus placebo, 3 h",10.49 ± 1.73 ms
same,"ΔΔQTcF, mean ± SE","[11]; moxifloxacin 400 mg single dose minus placebo, 4 h",11.81 ± 1.57 ms
same,"ΔΔQTcF, mean ± SE","[11]; moxifloxacin 400 mg single dose minus placebo, 6.5 h",10.08 ± 1.68 ms
same,"ΔΔQTcF, mean ± SE","[11]; moxifloxacin 400 mg single dose minus placebo, 8 h (maximum observed)",13.03 ± 1.63 ms
same,"ΔΔQTcF, mean ± SE","[11]; moxifloxacin 400 mg single dose minus placebo, 12 h",7.79 ± 1.69 ms
same,"ΔΔQTcF, mean ± SE","[11]; moxifloxacin 400 mg single dose minus placebo, 24 h",6.53 ± 2.10 ms
same,lower limit of the 90%CI for ΔΔQTcF,"[11]; moxifloxacin 400 mg, at several times",> 5 millisecond
